Assay results as given in article PMC6851786 (Journal of Clinical Pharmacology, 2019).
“Also recorded” adds a separate entry of the source. Where two headings read alike, the source gives them in different places.

Experiments:
[1] = Safety assessment; assay type: in vivo, human (healthy adult subjects)
[2] = test system: CYP1A2; conditions: healthy subjects; cited from earlier work
[3] = with the CYP1A2 inhibitor fluvoxamine; cited from earlier work
[4] = cited from earlier work
[5] = cited from earlier work; remark: listed apart in the source
[6] = test system: CYP3A4/5 and CYP1A2; conditions: human liver microsomes; ref data on file; cited from earlier work
[7] = Part 2: effect of CYP3A inhibitor itraconazole on avadomide PK; assay type: in vivo, human (healthy adult subjects); conditions: for Tmax / Vd/F / half-life / AUC(0-inf) / AUC(0-t) / Cmax: human, plasma
How it was run: (§1)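 Open-label, nonrandomized, single-sequence crossover in healthy adults, each subject serving as own control. Plasma for test compound was taken predose and at 0.5, 1, 2, 3, 4, 6, 8, 12, 24, 48 and 72 h postdose and assayed by validated LC-MS/MS (LLOQ 1 ng/mL; range 1–400 ng/mL). Parameters came from noncompartmental analysis, including apparent volume. The ANOVA used ln AUC0-t, AUC0-inf and Cmax, with treatment fixed and subject random. Combination/alone geometric mean ratios are given with 90% CI.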

[8] = across the 0.5- to 3.5-mg dose range; cited from earlier work
[9] = cited from earlier work; remark: listed apart in the source
[10] = Part 3: effect of CYP1A2 inhibitor fluvoxamine on avadomide PK; assay type: in vivo, human (healthy adult subjects); conditions: for Tmax / Vd/F / half-life / AUC(0-inf) / AUC(0-t) / Cmax: human, plasma; for AUC(0-inf): AUC0-inf; for AUC(0-inf) / AUC(0-t) / Cmax: Geometric LS Means; for AUC(0-t): AUC0-t
How it was run: as §1

[11] = Part 4: effect of CYP3A4 inducer rifampin on avadomide PK; assay type: in vivo, human (healthy adult subjects); conditions: for Tmax / Vd/F / half-life / AUC(0-inf) / AUC(0-t) / Cmax: human, plasma; for AUC(0-inf): AUC0-inf; for AUC(0-inf) / AUC(0-t) / Cmax: Geometric LS Means; for AUC(0-t): AUC0-t
How it was run: as §1

[12] = Part 4, following rifampin alone
[13] = with the CYP3A4 inducer carbamazepine
[14] = with the CYP3A inhibitor ketoconazole
[15] = avadomide + itraconazole/avadomide
[16] = Part 2, following avadomide alone
[17] = Part 2, following avadomide plus itraconazole
[18] = Part 3, following avadomide alone
[19] = Part 3, following avadomide plus fluvoxamine
[20] = Part 4, following avadomide plus rifampin
[21] = avadomide + fluvoxamine/avadomide
[22] = fluvoxamine coadministration versus alone
[23] = oral, 3 mg, avadomide alone, Part 3, N 18, ANOVA
[24] = oral, avadomide + fluvoxamine, N 18, ANOVA
[25] = avadomide + rifampin /avadomide
[26] = oral, 3 mg, avadomide alone, Part 4, N 19, ANOVA
[27] = oral, avadomide + rifampin, N 18, ANOVA
[28] = Part 3, following fluvoxamine alone

## CO[C@H]1/C=C/O[C@@]2(C)Oc3c(C)c(O)c4c(O)c(c(/C=N/N5CCN(C)CC5)c(O)c4c3C2=O)NC(=O)/C(C)=C\C=C\[C@H](C)[C@H](O)[C@@H](C)[C@@H](O)[C@@H](C)[C@H](OC(C)=O)[C@@H]1C [rifampin, reference compound]
[1]; [12]
  number of TEAEs reported: 5 TEAEs
  subjects reporting TEAEs: 22.2%
[2]
  increase in conversion of caffeine to paraxanthine mediated by CYP1A2: 15%

## CCC(C)n1ncn(-c2ccc(N3CCN(c4ccc(OCC5COC(Cn6cncn6)(c6ccc(Cl)cc6Cl)O5)cc4)CC3)cc2)c1=O (centres unmarked) [itraconazole, reference compound]
[1]; Part 2, after itraconazole alone
  subjects reporting TEAEs: No subjects reported TEAEs

## Nc1cccc2c1C(=O)N(C1CCC(=O)NC1=O)C2=O (centres unmarked) [pomalidomide]
[3]
  AUC, % of that when administered alone: 225.1%
  Cmax, % of that when administered alone: 123.7%
[4]; [13]
  AUC, % of that when administered alone: 79.7%
  Cmax, % of that when administered alone: 75.0%
[4]; [14]
  AUC, % of that when administered alone: 118.8%
  Cmax, % of that when administered alone: 107.3%
[5]
  metabolism and elimination: primarily metabolized by CYP1A2 and CYP3A, with a low fraction excreted in urine as unchanged drug

## Cc1nc2cccc(N)c2c(=O)n1C1CCC(=O)NC1=O (centres unmarked) [Avadomide]
[6]
  enzymes involved in oxidative metabolism: major enzymes involved in the oxidative metabolism; also recorded: major isozymes involved in oxidative metabolism; also recorded: metabolized mainly by CYP3A and CYP1A2 in vitro
[7]; avadomide 3 mg alone and with itraconazole, 72-hour sampling
  geometric mean ratio of AUC0-t to AUC0-inf: greater than 90%
[7]; [15]
  AUC0-t, Ratio of Geometric LS Means: 100.54%
  Cmax, Ratio of Geometric LS Means: ~93.64%
[7]; oral
  Tmax: 1 h
  Vd/F: 53.8 L
  half-life: 8.79 h
[7]; oral, 3 mg
  AUC(0-inf): 708 ng·h/mL
  AUC(0-t): 675 ng·h/mL
  Cmax: 70.8 ng/mL
[7]; po, 3 mg
  AUC(0-inf): 708 ng·h/mL
  AUC(0-t): 675 ng·h/mL
  Cmax: 70.8 ng/mL
  Tmax: 1 h
  Vd/F: 54.7 L
  half-life: 8.94 h
[1]; [16]
  number of TEAEs reported: 2 TEAEs
  subjects reporting TEAEs: 10.5%
[1]; [17]
  number of TEAEs reported: 2 TEAEs
  subjects reporting TEAEs: 10.5%
[1]; [18]
  moderate TEAE of vomiting, considered related to the IP: 1 subject
  number of TEAEs reported: 7 TEAEs
  subjects reporting TEAEs: 15.8%
[1]; [19]
  number of TEAEs reported: 9 TEAEs
  subjects reporting TEAEs: 38.9%
[1]; Part 4, after avadomide alone
  subjects reporting TEAEs: No subjects reported TEAEs
[1]; [20]
  number of TEAEs reported: 1 TEAE
  subjects reporting TEAEs: 5.6%
[1]; single oral dose of 3 mg alone or coadministered with fluvoxamine, itraconazole, or rifampin
  tolerability: well tolerated
[8]
  plasma exposure versus dose: increased in a dose‐dependent manner
[9]; healthy subjects
  plasma avadomide t½ (without CYP inhibition): ~8 h
[9]; single oral dose 3 to 15 mg, healthy adult subjects
  Tmax: approximately 1 hour
[9]; single oral doses of up to 15 mg, healthy subjects
  tolerability: well tolerated
[10]; avadomide 3 mg alone and with fluvoxamine, 72-hour sampling
  geometric mean ratio of AUC0-t to AUC0-inf: greater than 90%
[10]; [21]
  AUC0-inf, Ratio of Geometric LS Means: 154.81%
  AUC0-t, Ratio of Geometric LS Means: 160.35%
  Cmax, Ratio of Geometric LS Means: 107.59%
[10]; [22]
  decrease of apparent clearance: 34%
  prolongation of avadomide t½: 50%
[10]; oral
  Tmax: 0.79 h
  Vd/F: 54.3 L
  half-life: 13.7 h
[10]; [23]
  AUC(0-inf): 709 ng·h/mL
  AUC(0-t): 667 ng·h/mL
[10]; oral, 3 mg, avadomide alone, Part 3, N 19, ANOVA
  Cmax: 70.2 ng/mL
[10]; [24]
  AUC(0-inf): 1100 ng·h/mL
  AUC(0-t): 1070 ng·h/mL
  Cmax: 75.6 ng/mL
[10]; po, 3 mg
  Tmax: 0.5 h
  Vd/F: 55.2 L
  half-life: 9.16 h
[11]; avadomide 3 mg alone and with rifampin, 72-hour sampling
  geometric mean ratio of AUC0-t to AUC0-inf: greater than 90%
[11]; [25]
  AUC0-inf, Ratio of Geometric LS Means: 62.83%
  AUC0-t, Ratio of Geometric LS Means: 62.34%
  Cmax, Ratio of Geometric LS Means: 88.17%
[11]; oral
  Tmax: 0.53 h
  Vd/F: 57.3 L
  half-life: 6.08 h
[11]; [26]
  AUC(0-inf): 733 ng·h/mL
  AUC(0-t): 687 ng·h/mL
  Cmax: 74.8 ng/mL
[11]; [27]
  AUC(0-inf): 460 ng·h/mL
  AUC(0-t): 428 ng·h/mL
  Cmax: 65.9 ng/mL
[11]; po, 3 mg
  Tmax: 0.55 h
  Vd/F: 55 L
  half-life: 9.29 h

## COCCCC/C(=N\OCCN)c1ccc(C(F)(F)F)cc1 [fluvoxamine, reference compound]
[1]; [28]
  number of TEAEs reported: 11 TEAEs
  subjects reporting TEAEs: 31.6%
